In ChEMBL document CHEMBL1121929, “[(3-aryl-1,2-benzisoxazol-6-yl)oxy]acetic acids. A new diuretic series” (1982):

Legend:
[1] = tested on: Mus musculus; assay: The diuretic activity was measured after oral administration in saline loaded mice at 4 mg/kg after 5 hr; assay type: functional, Urine
Method in brief: (§1)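 Mice were dosed orally with drug in 1% saline at 10 mL/kg, at 4 or 64 mg/kg, alongside a vehicle control. There were 10 mice per group, housed 5 per metabolic cage. Pooled urine was analysed for sodium by flame photometry and expressed as mean mequiv/kg/5 h.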

[2] = tested on: Canis familiaris; assay: Diuretic activity was measured after oral administration in conscious water loaded dogs at 20 mg/kg after 1 hr; assay type: functional, Canis lupus familiaris, Urine
Method in brief: (§2)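 Male mongrel dogs (20–25 kg) were given 20 mL/kg tap water by gavage about 15 h before drug, with water ad libitum overnight. On the test day they received 4 mL/kg tap water hourly for 7 h, and the bladder was emptied at each interval. Drug was gavaged in the 4 mL/kg water load after the third urine sample, with Tween 80 added when it was poorly soluble. Urinary Na+ was measured by flame photometry as the mean excretory rate (μequiv/kg) per interval per animal. Each dog was its own control, using the hour before dosing.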

[3] = tested on: Mus musculus; assay: The diuretic activity was measured after oral administration in saline loaded mice at 64 mg/kg after 5 hr; assay type: functional, Urine; method in brief: as §1
[4] = tested on: Canis familiaris; assay: The diuretic activity of compound was measured after oral administration in conscious water loaded dogs at 5 mg/kg after 3 hr; Micro equiv of Na+/kg; assay type: functional, Canis lupus familiaris, Urine; method in brief: as §2
[5] = tested on: Canis familiaris; assay: The diuretic activity of compound was measured after oral administration in conscious water loaded dogs at 5 mg/kg after 2 hr; Micro equiv of Na+/kg; assay type: functional, Canis lupus familiaris, Urine; method in brief: as §2
[6] = tested on: Canis familiaris; assay: The diuretic activity of compound was measured after oral administration in conscious water loaded dogs at 5 mg/kg after 6 h; Micro equiv of Na+/kg; assay type: functional, Canis lupus familiaris, Urine; method in brief: as §2
[7] = tested on: Canis familiaris; assay: The diuretic activity of compound was measured after oral administration in conscious water loaded dogs at 5 mg/kg after 1 hr; Micro equiv of Na+/kg; assay type: functional, Canis lupus familiaris, Urine; method in brief: as §2
[8] = tested on: Canis familiaris; assay: The diuretic activity of compound was measured after oral administration in conscious water loaded dogs at 5 mg/kg after 5h; Micro equiv of Na+/kg; assay type: functional, Canis lupus familiaris, Urine; method in brief: as §2
[9] = tested on: Canis familiaris; assay: The diuretic activity of compound was measured after oral administration in conscious water loaded dogs at 5 mg/kg after 4 hr; Micro equiv of Na+/kg; assay type: functional, Canis lupus familiaris, Urine; method in brief: as §2
[10] = tested on: Canis familiaris; assay: The diuretic activity of compound was measured after oral administration in conscious water loaded dogs at 5 mg/kg after 7h; Micro equiv of Na+/kg; assay type: functional, Canis lupus familiaris, Urine; method in brief: as §2

SMILES	Oral diuretic activity [1]	Oral diuretic activity [2]	Oral diuretic activity [3]	further results
O=C(O)COc1ccc2c(-c3cccs3)noc2c1Cl	0.4 m equiv [Na+] 5hr-1kg-1	77.5 u equiv of [Na+] kg-1 hr-1	1 m equiv [Na+] 5hr-1kg-1	
O=C(O)COc1cc(Cl)c2c(-c3ccccc3F)noc2c1	1.59 m equiv [Na+] 5hr-1kg-1	82.1 u equiv of [Na+] kg-1 hr-1	1.16 m equiv [Na+] 5hr-1kg-1	
CCOC(=O)COc1ccc2c(-c3ccccc3F)noc2c1Cl		39.1 u equiv of [Na+] kg-1 hr-1	1.48 m equiv [Na+] 5hr-1kg-1	
O=C(O)COc1ccc2c(-c3c(F)cccc3F)noc2c1Cl	5.3 m equiv [Na+] 5hr-1kg-1	1081.4 u equiv of [Na+] kg-1 hr-1	10.4 m equiv [Na+] 5hr-1kg-1	Oral diuretic activity [4]: 257.2 u equiv of [Na+] kg-1; Oral diuretic activity [5]: 98.9 u equiv of [Na+] kg-1; Oral diuretic activity [6]: 342.6 u equiv of [Na+] kg-1; Oral diuretic activity [7]: 108.4 u equiv of [Na+] kg-1; Oral diuretic activity [8]: 397 u equiv of [Na+] kg-1; Oral diuretic activity [9]: 431.8 u equiv of [Na+] kg-1; Oral diuretic activity [10]: 190 u equiv of [Na+] kg-1
O=C(O)COc1ccc2c(-c3ccc(F)cc3)noc2c1Cl	0.4 m equiv [Na+] 5hr-1kg-1	178.7 u equiv of [Na+] kg-1 hr-1	0.4 m equiv [Na+] 5hr-1kg-1	
O=C(O)COc1ccc2c(-c3cccc(F)c3F)noc2c1Cl		80 u equiv of [Na+] kg-1 hr-1	5.8 m equiv [Na+] 5hr-1kg-1	
O=C(O)COc1ccc2c(-c3ccccc3)noc2c1Cl	0.8 m equiv [Na+] 5hr-1kg-1	47.5 u equiv of [Na+] kg-1 hr-1	1.7 m equiv [Na+] 5hr-1kg-1	
Cc1ccc(-c2noc3c(Cl)c(OCC(=O)O)ccc23)cc1	0.8 m equiv [Na+] 5hr-1kg-1	29.3 u equiv of [Na+] kg-1 hr-1	0.6 m equiv [Na+] 5hr-1kg-1	
O=C(O)COc1ccc2c(-c3ccoc3)noc2c1Cl	0.6 m equiv [Na+] 5hr-1kg-1	293 u equiv of [Na+] kg-1 hr-1	2.1 m equiv [Na+] 5hr-1kg-1	
O=C(O)COc1ccc2c(-c3ccc(Cl)c(Cl)c3)noc2c1Cl	0.6 m equiv [Na+] 5hr-1kg-1	101.6 u equiv of [Na+] kg-1 hr-1	0.1 m equiv [Na+] 5hr-1kg-1	
O=C(O)COc1ccc2c(-c3ccc(Cl)cc3)noc2c1Cl	0.5 m equiv [Na+] 5hr-1kg-1	41.2 u equiv of [Na+] kg-1 hr-1	0.5 m equiv [Na+] 5hr-1kg-1	
O=C(O)COc1ccc2c(-c3cccc(F)c3)noc2c1Cl	0.75 m equiv [Na+] 5hr-1kg-1	50.6 u equiv of [Na+] kg-1 hr-1	0.81 m equiv [Na+] 5hr-1kg-1	
O=C(O)COc1ccc2c(-c3ccc(O)cc3F)noc2c1Cl	0.5 m equiv [Na+] 5hr-1kg-1	43.5 u equiv of [Na+] kg-1 hr-1	0.6 m equiv [Na+] 5hr-1kg-1	
O=C(O)COc1c(Cl)cc2c(-c3ccccc3F)noc2c1Cl		85.7 u equiv of [Na+] kg-1 hr-1	0.41 m equiv [Na+] 5hr-1kg-1	
Cc1cccc(-c2noc3c(Cl)c(OCC(=O)O)ccc23)c1C		219.9 u equiv of [Na+] kg-1 hr-1	0.02 m equiv [Na+] 5hr-1kg-1	
O=C(O)COc1ccc2c(-c3ccccn3)noc2c1Cl	0.5 m equiv [Na+] 5hr-1kg-1	61.2 u equiv of [Na+] kg-1 hr-1	1 m equiv [Na+] 5hr-1kg-1	
Cc1ccc(-c2noc3c(Cl)c(OCC(=O)O)ccc23)o1	0.3 m equiv [Na+] 5hr-1kg-1	37.4 u equiv of [Na+] kg-1 hr-1	1.5 m equiv [Na+] 5hr-1kg-1	
O=C(O)COc1ccc2c(-c3ccccc3F)noc2c1		33.6 u equiv of [Na+] kg-1 hr-1	2.89 m equiv [Na+] 5hr-1kg-1	

SMILES	Oral diuretic activity [1]	Oral diuretic activity [2]	Oral diuretic activity [3]	further results
O=C(O)COc1ccc(C(=O)c2cccs2)c(Cl)c1Cl [TICRYNAFEN]	1.11 m equiv [Na+] 5hr-1kg-1	302.3 u equiv of [Na+] kg-1 hr-1	3.31 m equiv [Na+] 5hr-1kg-1	Oral diuretic activity [7]: 127.5 u equiv of [Na+] kg-1; Oral diuretic activity [8]: 36.5 u equiv of [Na+] kg-1; Oral diuretic activity [9]: 77.4 u equiv of [Na+] kg-1; Oral diuretic activity [10]: 21.2 u equiv of [Na+] kg-1
Cc1ccc(-c2noc3c(Cl)c(OCC(=O)O)ccc23)s1		122.4 u equiv of [Na+] kg-1 hr-1	0.5 m equiv [Na+] 5hr-1kg-1	
O=C(O)COc1ccc2c(-c3ccc(Cl)cc3F)noc2c1Cl	1.8 m equiv [Na+] 5hr-1kg-1	156.2 u equiv of [Na+] kg-1 hr-1	1.4 m equiv [Na+] 5hr-1kg-1	
O=C(O)COc1ccc2c(-c3ccccc3F)noc2c1Br [BROCRINAT]	1.02 m equiv [Na+] 5hr-1kg-1	1970.7 u equiv of [Na+] kg-1 hr-1	11.53 m equiv [Na+] 5hr-1kg-1	Oral diuretic activity [4]: 1182.6 u equiv of [Na+] kg-1; Oral diuretic activity [5]: 1083 u equiv of [Na+] kg-1; Oral diuretic activity [7]: 106.8 u equiv of [Na+] kg-1; Oral diuretic activity [8]: 503.3 u equiv of [Na+] kg-1; Oral diuretic activity [9]: 869 u equiv of [Na+] kg-1
O=C(O)CSc1ccc2c(-c3ccccc3F)noc2c1Cl	1.37 m equiv [Na+] 5hr-1kg-1	328.4 u equiv of [Na+] kg-1 hr-1	4.67 m equiv [Na+] 5hr-1kg-1	
O=C(O)COc1ccc(-c2noc3ccccc23)c(Cl)c1Cl	0.33 m equiv [Na+] 5hr-1kg-1	81.6 u equiv of [Na+] kg-1 hr-1	1.49 m equiv [Na+] 5hr-1kg-1	
O=C(O)COc1ccc2c(-c3ccccc3F)noc2c1Cl	3.5 m equiv [Na+] 5hr-1kg-1	1267.5 u equiv of [Na+] kg-1 hr-1	10 m equiv [Na+] 5hr-1kg-1	Oral diuretic activity [4]: 727 u equiv of [Na+] kg-1; Oral diuretic activity [5]: 499.4 u equiv of [Na+] kg-1; Oral diuretic activity [6]: 241.7 u equiv of [Na+] kg-1; Oral diuretic activity [7]: 48.6 u equiv of [Na+] kg-1; Oral diuretic activity [8]: 458.2 u equiv of [Na+] kg-1; Oral diuretic activity [9]: 503.7 u equiv of [Na+] kg-1; Oral diuretic activity [10]: 146.2 u equiv of [Na+] kg-1
O=C(O)COc1ccc2c(-c3ccc4ccccc4c3)noc2c1Cl	1.2 m equiv [Na+] 5hr-1kg-1	53.3 u equiv of [Na+] kg-1 hr-1	1.1 m equiv [Na+] 5hr-1kg-1	
O=C(O)COc1cc2onc(-c3ccccc3F)c2cc1Cl	0.6 m equiv [Na+] 5hr-1kg-1	49.8 u equiv of [Na+] kg-1 hr-1	0.2 m equiv [Na+] 5hr-1kg-1	
O=C(O)COc1ccc2c(-c3ccccc3Cl)noc2c1Cl	0.6 m equiv [Na+] 5hr-1kg-1	48.2 u equiv of [Na+] kg-1 hr-1	9.1 m equiv [Na+] 5hr-1kg-1	
O=C(O)COc1c(Cl)c(Cl)c2c(-c3ccccc3F)noc2c1Cl	0.53 m equiv [Na+] 5hr-1kg-1	109 u equiv of [Na+] kg-1 hr-1	1.65 m equiv [Na+] 5hr-1kg-1	
O=C(O)COc1ccc2c(-c3ccco3)noc2c1Cl		199 u equiv of [Na+] kg-1 hr-1	0.6 m equiv [Na+] 5hr-1kg-1	
O=C(O)COc1ccc2c(-c3cc(F)ccc3F)noc2c1Cl	2.2 m equiv [Na+] 5hr-1kg-1	926.2 u equiv of [Na+] kg-1 hr-1	8.3 m equiv [Na+] 5hr-1kg-1	
Cc1ccccc1-c1noc2c(Cl)c(OCC(=O)O)ccc12	0.02 m equiv [Na+] 5hr-1kg-1	66.9 u equiv of [Na+] kg-1 hr-1	1.76 m equiv [Na+] 5hr-1kg-1	
O=C(O)COc1ccc2c(-c3ccccc3F)noc2c1I	0.07 m equiv [Na+] 5hr-1kg-1	617.3 u equiv of [Na+] kg-1 hr-1	3.41 m equiv [Na+] 5hr-1kg-1	
O=C(O)COc1cc2onc(-c3ccccc3F)c2cc1Br	0.47 m equiv [Na+] 5hr-1kg-1		0.28 m equiv [Na+] 5hr-1kg-1	
O=C(O)COc1ccc2c(-c3ccc(F)cc3F)noc2c1Cl	0.7 m equiv [Na+] 5hr-1kg-1	41.7 u equiv of [Na+] kg-1 hr-1	0.9 m equiv [Na+] 5hr-1kg-1	
Cc1ccsc1-c1noc2c(Cl)c(OCC(=O)O)ccc12		97.7 u equiv of [Na+] kg-1 hr-1	0.7 m equiv [Na+] 5hr-1kg-1	
